Measured values as given in ChEMBL document CHEMBL3576819, “Design, synthesis, biological evaluation and molecular docking studies of phenylpropanoid derivatives as potent anti-hepatitis B virus agents” (Eur J Med Chem, 2015).

Legend:
[1] = system: Hepatitis B virus; test: Antiviral activity against Hepatitis B virus infected in human HepG2.2.15 cells assessed as inhibition of HBV DNA copies per uL at 150 uM after 6 days by real-time fluorescence quantitative PCR analysis; assay type: functional; conditions: HepG2 2.2.15, 144 h
[2] = system: Hepatitis B virus; test: Antiviral activity against Hepatitis B virus infected in human HepG2.2.15 cells assessed as inhibition of HBV DNA copies per uL at 75 uM after 6 days by real-time fluorescence quantitative PCR analysis; assay type: functional; conditions: HepG2 2.2.15, 144 h
[3] = system: Hepatitis B virus; test: Antiviral activity against Hepatitis B virus infected in human HepG2.2.15 cells assessed as inhibition of HBsAg secretion at 37.5 uM after 6 days by ELISA; assay type: functional; conditions: HepG2 2.2.15, 144 h
Outline: (§1)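 HepG2.2.15 cells (MEM, 10% FBS, 380 µg/ml G418) seeded at 1×10^5 cells/ml, held 24 h at 37 °C, then treated with various drug concentrations; medium with drug renewed every 3 d for up to 9 d. Culture medium sampled on days 3, 6 and 9, stored at -20 °C, and assayed for secreted antigen. Lamivudine as positive control; IC50 = 50% inhibition of secretion; means of at least two experiments.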

[4] = system: Hepatitis B virus; test: Antiviral activity against Hepatitis B virus infected in human HepG2.2.15 cells assessed as cell survival at 300 uM after 9 days (reference value: 100%); assay type: functional; conditions: HepG2 2.2.15, 216 h
Outline: (§2)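 HepG2.2.15 cells (MEM, 10% FBS, 380 µg/ml G418, 37 °C, 5% CO2) seeded at 1×10^5 cells/ml, cultured 24 h, then exposed to various drug concentrations; drug-containing medium renewed every 3 d. OD read at 450 nm after 9 days; percent cell death calculated; CC50 = concentration killing 50% of cells. Means of at least two experiments.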

[5] = system: Hepatitis B virus; test: Antiviral activity against Hepatitis B virus infected in human HepG2.2.15 cells assessed as inhibition of HBsAg secretion at 75 uM after 9 days by ELISA; assay type: functional; conditions: HepG2 2.2.15, 216 h; outline: as §1
[6] = system: Hepatitis B virus; test: Antiviral activity against Hepatitis B virus infected in human HepG2.2.15 cells assessed as inhibition of HBeAg secretion at 150 uM after 6 days by ELISA; assay type: functional; conditions: HepG2 2.2.15, 144 h; outline: as §1
[7] = system: Hepatitis B virus; test: Antiviral activity against Hepatitis B virus infected in human HepG2.2.15 cells assessed as inhibition of HBeAg secretion at 75 uM after 9 days by ELISA; assay type: functional; conditions: HepG2 2.2.15, 216 h; outline: as §1
[8] = system: Hepatitis B virus; test: Antiviral activity against Hepatitis B virus infected in human HepG2.2.15 cells assessed as inhibition of HBeAg secretion at 37.5 uM after 6 days by ELISA; assay type: functional; conditions: HepG2 2.2.15, 144 h; outline: as §1
[9] = system: Hepatitis B virus; test: Antiviral activity against Hepatitis B virus infected in human HepG2.2.15 cells assessed as inhibition of HBV DNA replication by real-time fluorescence quantitative PCR analysis; assay type: functional, organism-based; conditions: HepG2 2.2.15
[10] = system: Hepatitis B virus; test: Antiviral activity against Hepatitis B virus infected in human HepG2.2.15 cells assessed as inhibition of HBsAg secretion at 75 uM after 6 days by ELISA; assay type: functional; conditions: HepG2 2.2.15, 144 h; outline: as §1
[11] = system: Hepatitis B virus; test: Antiviral activity against Hepatitis B virus infected in human HepG2.2.15 cells assessed as inhibition of HBV DNA copies per uL at 75 uM after 9 days by real-time fluorescence quantitative PCR analysis; assay type: functional; conditions: HepG2 2.2.15, 216 h
[12] = system: Hepatitis B virus; test: Antiviral activity against Hepatitis B virus infected in human HepG2.2.15 cells assessed as inhibition of HBsAg secretion at 300 uM after 9 days by ELISA; assay type: functional; conditions: HepG2 2.2.15, 216 h; outline: as §1
[13] = system: Hepatitis B virus; test: Antiviral activity against Hepatitis B virus infected in human HepG2.2.15 cells assessed as inhibition of HBsAg secretion at 300 uM after 3 days by ELISA; assay type: functional; conditions: HepG2 2.2.15, 72 h; outline: as §1
[14] = system: Hepatitis B virus; test: Antiviral activity against Hepatitis B virus infected in human HepG2.2.15 cells assessed as inhibition of HBsAg secretion at 75 uM after 3 days by ELISA; assay type: functional; conditions: HepG2 2.2.15, 72 h; outline: as §1
[15] = system: Hepatitis B virus; test: Antiviral activity against Hepatitis B virus infected in human HepG2.2.15 cells assessed as inhibition of HBeAg secretion at 150 uM after 3 days by ELISA; assay type: functional; conditions: HepG2 2.2.15, 72 h; outline: as §1
[16] = system: Hepatitis B virus; test: Antiviral activity against Hepatitis B virus infected in human HepG2.2.15 cells assessed as inhibition of HBeAg secretion at 300 uM after 9 days by ELISA; assay type: functional; conditions: HepG2 2.2.15, 216 h; outline: as §1
[17] = system: Hepatitis B virus; test: Antiviral activity against Hepatitis B virus infected in human HepG2.2.15 cells assessed as inhibition of HBeAg secretion at 150 uM after 9 days by ELISA; assay type: functional; conditions: HepG2 2.2.15, 216 h; outline: as §1
[18] = system: Hepatitis B virus; test: Antiviral activity against Hepatitis B virus infected in human HepG2.2.15 cells assessed as inhibition of HBeAg secretion by ELISA; assay type: functional, organism-based; conditions: HepG2 2.2.15; outline: as §1
[19] = system: Hepatitis B virus; test: Antiviral activity against Hepatitis B virus infected in human HepG2.2.15 cells assessed as inhibition of HBV DNA copies per uL at 37.5 uM after 6 days by real-time fluorescence quantitative PCR analysis; assay type: functional; conditions: HepG2 2.2.15, 144 h
[20] = system: Hepatitis B virus; test: Antiviral activity against Hepatitis B virus infected in human HepG2.2.15 cells assessed as inhibition of HBsAg secretion at 300 uM after 6 days by ELISA; assay type: functional; conditions: HepG2 2.2.15, 144 h; outline: as §1
[21] = system: Hepatitis B virus; test: Antiviral activity against Hepatitis B virus infected in human HepG2.2.15 cells assessed as inhibition of HBsAg secretion at 150 uM after 6 days by ELISA; assay type: functional; conditions: HepG2 2.2.15, 144 h; outline: as §1
[22] = system: Hepatitis B virus; test: Antiviral activity against Hepatitis B virus infected in human HepG2.2.15 cells assessed as inhibition of HBeAg secretion at 300 uM after 6 days by ELISA; assay type: functional; conditions: HepG2 2.2.15, 144 h; outline: as §1
[23] = system: Hepatitis B virus; test: Antiviral activity against Hepatitis B virus infected in human HepG2.2.15 cells assessed as inhibition of HBeAg secretion at 75 uM after 3 days by ELISA; assay type: functional; conditions: HepG2 2.2.15, 72 h; outline: as §1
[24] = system: Hepatitis B virus; test: Antiviral activity against Hepatitis B virus infected in human HepG2.2.15 cells assessed as inhibition of HBV DNA copies per uL at 37.5 uM after 3 days by real-time fluorescence quantitative PCR analysis; assay type: functional; conditions: HepG2 2.2.15, 72 h
[25] = system: Hepatitis B virus; test: Antiviral activity against Hepatitis B virus infected in human HepG2.2.15 cells assessed as cell survival at 37.5 uM after 9 days (reference value: 100%); assay type: functional; conditions: HepG2 2.2.15, 216 h; outline: as §2
[26] = system: Hepatitis B virus; test: Antiviral activity against Hepatitis B virus infected in human HepG2.2.15 cells assessed as cell survival at 150 uM after 9 days (reference value: 100%); assay type: functional; conditions: HepG2 2.2.15, 216 h; outline: as §2
[27] = system: Hepatitis B virus; test: Antiviral activity against Hepatitis B virus infected in human HepG2.2.15 cells assessed as inhibition of HBsAg secretion by ELISA; assay type: functional, organism-based; conditions: HepG2 2.2.15; outline: as §1
[28] = system: Hepatitis B virus; test: Antiviral activity against Hepatitis B virus infected in human HepG2.2.15 cells assessed as inhibition of HBV DNA copies per uL at 150 uM after 3 days by real-time fluorescence quantitative PCR analysis; assay type: functional; conditions: HepG2 2.2.15, 72 h
[29] = Cytotoxicity against human HepG2.2.15 cells assessed as cell death after 9 days by MTT assay; assay type: cell-based, HepG2 2.2.15; outline: as §2
[30] = system: Hepatitis B virus; test: Antiviral activity against Hepatitis B virus infected in human HepG2.2.15 cells assessed as inhibition of HBV DNA copies per uL at 37.5 uM after 9 days by real-time fluorescence quantitative PCR analysis; assay type: functional; conditions: HepG2 2.2.15, 216 h
[31] = system: Hepatitis B virus; test: Antiviral activity against Hepatitis B virus infected in human HepG2.2.15 cells assessed as inhibition of HBsAg secretion at 37.5 uM after 9 days by ELISA; assay type: functional; conditions: HepG2 2.2.15, 216 h; outline: as §1

| IC50 [9] [µM] | IC50 [18] [µM] | Structure (SMILES) | inhibition at 150 µM [1] [%] | inhibition at 75 µM [2] [%] | inhibition at 37.5 µM [3] [%] | viability at 300 µM [4] [%] | inhibition at 75 µM [5] [%] | inhibition at 150 µM [6] [%] | inhibition at 75 µM [7] [%] | inhibition at 37.5 µM [8] [%] | inhibition at 75 µM [10] [%] | inhibition at 75 µM [11] [%] | inhibition at 300 µM [12] [%] | inhibition at 300 µM [13] [%] | inhibition at 75 µM [14] [%] | inhibition at 150 µM [15] [%] | inhibition at 300 µM [16] [%] | inhibition at 150 µM [17] [%] | inhibition at 37.5 µM [19] [%] | inhibition at 300 µM [20] [%] | further results |
| --- | --- | --- | --- | --- | --- | --- | --- | --- | --- | --- | --- | --- | --- | --- | --- | --- | --- | --- | --- | --- | --- |
| 140 | 75.3 | COc1cc(/C=C/C(=O)O/N=C/c2ccco2)cc2c1OCO2 | 42.9 | 39.4 | 24.9 | 89.3 | 57.7 | 55.5 | 56.9 | 30.7 | 40.1 | 39.6 | 77.2 | 66.2 | 38.8 | 51.5 | 74.6 | 65.2 | 27.6 | 70.7 | inhibition at 150 µM [21]: 58.5%; inhibition at 300 µM [22]: 62%; inhibition at 75 µM [23]: 32.1%; inhibition at 37.5 µM [24]: 19.8%; viability at 37.5 µM [25]: 109%; viability at 150 µM [26]: 91.5%; IC50 [27]: 63.5 µM; inhibition at 150 µM [28]: 40.7%; CC50 at 216 h [29]: 820 µM; inhibition at 37.5 µM [30]: 30.5%; inhibition at 37.5 µM [31]: 36.5% |
| 6.86 | 267 | Nc1ccn([C@@H]2CS[C@H](CO)O2)c(=O)n1 [LAMIVUDINE] | 66.8 | 58.9 | 7.98 | 75.2 | 33.1 | 31.1 | 34.2 | 12.8 | 24.1 | 76.7 | 60.4 | 37.3 | 22 | 23.9 | 4 | 45.4 | 38.6 | 43.6 | inhibition at 150 µM [21]: 30.7%; inhibition at 300 µM [22]: 39.9%; inhibition at 75 µM [23]: 15.1%; inhibition at 37.5 µM [24]: 40%; viability at 37.5 µM [25]: 118%; viability at 150 µM [26]: 82.4%; IC50 [27]: 235 µM; inhibition at 150 µM [28]: 46.6%; CC50 at 216 h [29]: 568 µM; inhibition at 37.5 µM [30]: 69.4%; inhibition at 37.5 µM [31]: 25.2% |
